Measurements taken from ChEMBL document CHEMBL1142792, “Structure-activity relationship studies of salubrinal lead to its active biotinylated derivative” (Bioorg Med Chem Lett, 2005).

Experiments:
Format in all cases: functional, cell-based
[1] = test system: PC-12; assay: Cytoprotective activity on rat tunicamycin treated rat pheochromocytoma cell line PC12 from apoptosis induced by Endoplasmic reticulum stress; NA = Not active upto 100 uM
Method in brief: (§1)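 PC12 cells exposed to tunicamycin (ER-stress inducer) together with graded compound doses for 37 h; viability read as cellular ATP content. Positive control: zVAD.fmk 100 µM. EC50 taken as concentration giving half-maximal rescue from cell death relative to the Tm-only control.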

[2] = test system: PC-12; assay: Cytoprotective activity on rat tunicamycin treated rat pheochromocytoma cell line PC12 from apoptosis induced by Endoplasmic reticulum stress; method in brief: as §1
[3] = test system: PC-12; assay: Cytoprotective activity on rat tunicamycin treated rat pheochromocytoma cell line PC12 from apoptosis induced by Endoplasmic reticulum stress; TX=Toxic; method in brief: as §1

Structure (SMILES) | EC50 [2] | other results
CC(C)=CC(=O)NC(/N=C(\S)Nc1ccccn1)C(Cl)(Cl)Cl (stereo unspecified) | – | EC50 [1]: Not Active
O=C(/C=C/c1ccccc1)NC(NC(=S)Nc1cccc2cccnc12)C(Cl)(Cl)Cl (stereo unspecified) [SALUBRINAL] | 15 µM | –
O=C(NC(NC(=S)Nc1ccccn1)C(Cl)(Cl)Cl)c1ccccc1 (stereo unspecified) | – | EC50 [1]: Not Active
O=C(/C=C/c1ccccc1)NC(NC(=S)Nc1ccccn1)C(Br)(Br)Br (stereo unspecified) | 51 µM | –
O=C(/C=C/c1ccccc1)NC(/N=C(\S)Nc1ccccn1)C(F)(F)F (stereo unspecified) | – | EC50 [3]: Toxic
CCCC/N=C(\S)NC(NC(=O)/C=C/c1ccccc1)C(Cl)(Cl)Cl (stereo unspecified) | 24 µM | –
O=C(/C=C/c1ccccc1)NC(CO)/N=C(\S)Nc1ccccn1 (stereo unspecified) | – | EC50 [1]: Not Active
O=C(/C=C/c1ccc(Br)cc1)NC(NC(=S)Nc1ccccn1)C(Cl)(Cl)Cl (stereo unspecified) | 50 µM | –
O=C(/C=C/c1ccccc1)NNC(=S)Nc1ccccn1 | – | EC50 [3]: Toxic
CCCCOc1ccc(/C=C/C(=O)NC(/N=C(\S)Nc2ccccn2)C(Cl)(Cl)Cl)cc1 (stereo unspecified) | – | EC50 [1]: Not Active
O=C(/C=C/c1ccccc1)NCCNC(=S)Nc1ccccn1 | – | EC50 [3]: Toxic
O=C(/C=C/c1ccccc1)NC(NC(=S)Nc1ccccn1)C(Cl)Cl (stereo unspecified) | 75 µM | –
O=C(CCc1ccccc1)NC(NC(=S)Nc1ccccn1)C(Cl)(Cl)Cl (stereo unspecified) | 33 µM | –
O=C(/C=C/c1ccccc1)NC(NC(=S)Nc1cnc2ccccc2c1)C(Cl)(Cl)Cl (stereo unspecified) | – | EC50 [1]: Not Active
O=C(/C=C/c1ccccc1)NC(NC(=S)NC(=O)c1ccccc1)C(Cl)(Cl)Cl (stereo unspecified) | > 100 µM | –
CCOC(=O)C(/N=C(\S)Nc1ccccn1)NC(=O)/C=C/c1ccccc1 (stereo unspecified) | – | EC50 [1]: Not Active
O=C(/C=C/c1ccccc1)NC1CSC(Nc2ccccn2)=N1 (stereo unspecified) | – | EC50 [1]: Not Active

Second part, led by results:

EC50 [2] | Structure (SMILES) | other results
40 µM | O=C(/C=C/c1ccccc1)NC(NC(=S)Nc1ccccn1)C(Cl)(Cl)Cl (stereo unspecified) | –
41 µM | O=C(/C=C/c1cccs1)NC(NC(=S)Nc1ccccn1)C(Cl)(Cl)Cl (stereo unspecified) | –
56 µM | Nc1ccc(/C=C/C(=O)NC(/N=C(\S)Nc2ccccn2)C(Cl)(Cl)Cl)cc1 (stereo unspecified) | –
30 µM | O=C(/C=C/c1cccnc1)NC(NC(=S)Nc1ccccn1)C(Cl)(Cl)Cl (stereo unspecified) | –
29 µM | O=C(/C=C/C1CCCCC1)NC(NC(=S)Nc1ccccn1)C(Cl)(Cl)Cl (stereo unspecified) | –
72 µM | O=C(/C=C/c1ccc(F)cc1F)NC(/N=C(\S)Nc1ccccn1)C(Cl)(Cl)Cl (stereo unspecified) | –
38 µM | O=C(/C=C/c1ccccc1C(F)(F)F)NC(/N=C(\S)Nc1ccccn1)C(Cl)(Cl)Cl (stereo unspecified) | –
28 µM | O=C(/C=C/c1ccc([N+](=O)[O-])cc1)NC(/N=C(\S)Nc1ccccn1)C(Cl)(Cl)Cl (stereo unspecified) | –
40 µM | O=C(/C=C/c1ccccc1Cl)NC(NC(=S)Nc1ccccn1)C(Cl)(Cl)Cl (stereo unspecified) | –
